Bioassay records: PubChem, several laboratories
PREPL inh – human PREPL enzyme inhibition; inhibition, % at 5.96 µM; recombinant PREPL, fluorescence polarization activity-based probe; hit rate 0.68% among 320,000; in the data active = inhibition above about 43%;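 note: 0% = enzyme with DMSO and 100% = wells lacking enzyme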
UCH37 inh – blocks the human deubiquitinase UCH37 | Q9Y5K5 | purified proteasome/UCH37, Ub-AMC cleavage fluorescence | inhibition, % (no concentration beside the values) | hit rate 0.33% among 330,000 | AID 588478;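 active = mean inhibition over replicate wells above about 20%, limit read from the data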;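 note: 0% = compound-free wells with enzyme and 100% = wells lacking proteasome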
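Assay system: Proteasome-bound UCH37. Buffer or medium: pH 7.4 Tris-HCl (50 mM) with ovalbumin, ATP-MgCl2, DTT. Incubation: 30 min preincubation with enzyme, 25 min cleavage at room temperature. Measured by: fluorescence, ex 355 nm, em 460 nm. Read-out basis: percent inhibition. Control set: wells without proteasome as full block, compound-free enzyme plus substrate as uninhibited.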
UBC13 inh – human UBC13 polyubiquitination inhibition; P61088; UBC13 polyubiquitin chain formation, TR-FRET; inhibition, % at 20 µM; hit rate 0.47% among 330,000; in the data active = inhibition above about 45%, passing the limit was not always enough
Apaf1 inhib – inhibitors of human Apaf-1 apoptosome; O14727; reconstituted apoptosome caspase-3 activity, DEVD-Rh110 fluorescence; inhibition, % at 20 µM; hit rate 0.71% among 330,000; AID 489030; active = inhibition of at least 40% at 20 µM;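 note: plate controls were DMSO wells for no effect and DEVD-CHO caspase inhibitor wells for full effect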
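System: Apoptosome proteins | Medium: Hepes pH 7.5 with detergent and BSA | Also added: Cytochrome c trigger plus (Z-DEVD)2-Rh110 caspase-3 substrate | Incubation: 30 min compound preincubation, 50 min activation, room temperature | Detection: Rhodamine 110 fluorescence at Ex 480/Em 540 nm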
Casp3 UBC13 ctr – counter-screen for UBC13 inhibitors: human caspase-3 inhibition; shares compounds with UBC13 inh; Recombinant caspase-3, Caspase-Glo 3/7 luminescence, 60 min; inhibition, % at 20 µM; hit rate 4% among 1,400;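 active = mean inhibition across replicates above about 26%, limit read from the data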;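 note: plate controls were DMSO with caspase-3 for no effect and DMSO wells lacking enzyme for full effect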
UBC13 confirm – confirmation of human UBC13 polyubiquitin inhibitors. shares compounds with UBC13 inh. UBC13 polyubiquitination, TR-FRET, biochemical. inhibition, % at 10 µM. hit rate 68% among 1,400. AID 488859; in the data active = inhibition above about 45%
Apaf-1 inh conf – Apaf-1 inhibition, single-dose confirmed | reconstituted apoptosome, caspase-3 DEVD-Rh110 fluorescence | shares compounds with Apaf1 inhib | inhibition, % at 20 µM | AID 504614 | hit rate 25% among 1,800;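 active = mean inhibition of at least 40% at 20 µM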;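 note: plate controls were DMSO wells for no effect and DEVD-CHO caspase inhibitor control wells for full effect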
Rh110 quench – interferes with Rh110 fluorescence, flagging false Apaf-1 inhibitors | shares compounds with Apaf1 inhib | Rh110 fluorescence interference, quenched caspase reaction | activation (fluorescence interference), % at 20 µM | 1,800 tested, under 10 active | AID 504615;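 active = signal rise of 40% or more at 20 µM, treated as a fluorescence artifact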
Fluor interf inh – counter-screen for Apaf-1 inhibitors: fluorescence interference, dose response; shares compounds with Apaf1 inhib; fluorescence interference counterscreen, Apaf-1 assay format; IC50, µM; 460 tested, under 10 active; AID 588538; call rule not given here
Active calls of the source: *; nt = not tested or not shown. An excerpt weighted towards active compounds, which were near 1.5% of everything screened.

SMILES	PREPL inh	UCH37 inh	UBC13 inh	Apaf1 inhib	Casp3 UBC13 ctr	UBC13 confirm	Apaf-1 inh conf	Rh110 quench	others
Cc1ccc(NS(=O)(=O)c2cccc(C(=O)NN=Cc3ccc4c(c3)OCCO4)c2)c(C)c1	nt	-12	nt	nt	nt	nt	nt	nt
CC(Cc1ccccc1)=NNC(=O)CNC(=O)c1ccccc1O	nt	-10	nt	nt	nt	nt	nt	nt
CC1(C)Cc2c(sc(NC(=O)COc3ccc(Cl)cc3Cl)c2C(N)=O)C(C)(C)N1	-6	-78	74*	29	-1	109*	nt	nt
O=C(CCN1C(=O)/C(=C/c2ccccc2Cl)SC1=S)NCCCN1CCOCC1	-36	5	45*	8	0	61*	nt	nt
O=C1C2C3C=CC(C4CC34)C2C(=O)N1CCCCN1CCN(c2ccc(F)cc2)CC1 (stereo not drawn)	18	5	54*	10	-1	4	nt	nt
Cc1nc2ccc(Br)cn2c1C(=O)NN=Cc1ccccc1[N+](=O)[O-]	nt	6	nt	nt	nt	nt	nt	nt
COc1ccc(C=Nc2ccc3[nH]ncc3c2)c(O)c1	0	-11	-5	31	nt	nt	nt	nt
COc1ccc(C(CCN2CCOCC2)c2c(OC)cc(OC)c3ccc(=O)oc23)cc1 (stereo not drawn)	nt	-17	nt	11	nt	nt	nt	nt
COc1ccc(-c2nn(-c3ccccc3)cc2C=NNC(=O)c2cccc(S(=O)(=O)Nc3ccccc3Cl)c2)cc1	nt	-68	nt	nt	nt	nt	nt	nt
CC(=NNC(=O)c1ccc(Br)cc1)C1C(=O)c2ccccc2C1=O	nt	11	nt	nt	nt	nt	nt	nt
C#CCOCCOCCOCCNc1nc(N2CCN(C(=O)[C@H]([C@@H](C)CC)n3cc([C@@H](N)Cc4ccc(O)cc4)nn3)CC2)nc(N2CCN(C(=O)[C@H](CCCCN)n3cc([C@@H](N)CO)nn3)CC2)n1	12	0	98*	52*	-3	73*	0	1
CC(C)=CCc1c(O)cc(O)c2c(=O)c(O[C@@H]3O[C@@H](C)[C@H](O)[C@@H](O)[C@H]3O)c(-c3ccc(O)cc3)oc12	15	4	86*	10	-4	78*	nt	nt
C#CCOCCOCCOCCNc1nc(N2CCN(C(=O)CCCCCCCCCCNC(=O)[C@H](CO)n3cc(CCCSC)nn3)CC2)nc(N2CCN(C(=O)CCCCCCCCCCNC(=O)[C@H](CCCCN)n3cc(CCO)nn3)CC2)n1	30	3	113*	74*	1	124*	42*	10	Fluor interf inh=>100
Cc1ccnc(-n2c(C)cc(C=NNC(=O)COc3cccc4cccnc34)c2C)c1	nt	8	nt	nt	nt	nt	nt	nt
O=C(O)/C=C1\NC(=O)c2ccccc21	2	5	-5	8	nt	nt	nt	nt
COc1ccc(CNn2c(C)nc3ccccc3c2=O)cc1	4	3	47*	-7	-2	49*	nt	nt
Nc1nnnn1CC(=O)NN=Cc1ccc(-c2cccc(Cl)c2)o1	nt	-49	nt	nt	nt	nt	nt	nt
CCOC(=O)c1ccc(NC(=O)c2nc[nH]c2C(=O)N[C@H](C)c2ccccc2)cc1	-1	2	70*	20	-3	34	nt	nt
O=C(CSCc1ccc([N+](=O)[O-])cc1)N/N=C/c1ccncc1	-6	nt	68*	-4	-5	75*	nt	nt
Cc1[nH]c(=O)[nH]c(=O)c1C=NNC(=O)CCc1ccc(OC(C)C)cc1	nt	4	nt	nt	nt	nt	nt	nt
CCNC(=S)NNC(=O)c1ccccn1	12	3	90*	-3	-1	87*	nt	nt
Cc1ccc(OCC(=O)NN=C2SCC(=O)N2Cc2ccccc2)cc1	nt	3	nt	nt	nt	nt	nt	nt
C#CCOCCOCCOCCNc1nc(N2CCN(C(=O)CCCCCCCCCCNC(=O)Cn3cc(C[C@@H](C)O)nn3)CC2)nc(N2CCN(C(=O)CCCCCCCCCCNC(=O)[C@@H](CCC(=O)O)n3cc(CCCCCN)nn3)CC2)n1	22	2	66*	52*	-5	51*	13	10
COC(=O)c1sccc1NN=Cc1ccc(OC)c(OC)c1OC	nt	-23	nt	nt	nt	nt	nt	nt
C#CCOCCOCCOCCNc1nc(N2CCN(C(=O)CCCCCCCCCCNC(=O)[C@H]([C@@H](C)CC)n3cc(CCCCCN)nn3)CC2)nc(N2CCN(C(=O)CCCCCCCCCCNC(=O)[C@H](CCCCN)n3cc(CCCC(=O)O)nn3)CC2)n1	29	nt	114*	56*	-2	105*	28	20
CN(C)Cc1c(C(=O)NN=Cc2cccc(OCc3ccccc3)c2)nnn1-c1nonc1N	nt	1	nt	nt	nt	nt	nt	nt
